Experiments:
[1] = Cytotoxicity against human SH-SY5Y cells assessed as LDH release after 48 hrs (reference value: 0%); type: cell-based
Outline: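 SH-SY5Y neuroblastoma cells were grown in serum for 5 days, then exposed to inhibitor (1–500 nM range). LDH activity in the medium was measured with a commercial kit. Values are % activity relative to untreated cells, which were set to 0%.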

[2] = molecular target: T1, Farnesyl pyrophosphate synthase (Homo sapiens, UniProt P14324); test: Binding affinity to human FPPS by […] in absence of Mg2+ ions
T1 sequence (P14324 whole entry): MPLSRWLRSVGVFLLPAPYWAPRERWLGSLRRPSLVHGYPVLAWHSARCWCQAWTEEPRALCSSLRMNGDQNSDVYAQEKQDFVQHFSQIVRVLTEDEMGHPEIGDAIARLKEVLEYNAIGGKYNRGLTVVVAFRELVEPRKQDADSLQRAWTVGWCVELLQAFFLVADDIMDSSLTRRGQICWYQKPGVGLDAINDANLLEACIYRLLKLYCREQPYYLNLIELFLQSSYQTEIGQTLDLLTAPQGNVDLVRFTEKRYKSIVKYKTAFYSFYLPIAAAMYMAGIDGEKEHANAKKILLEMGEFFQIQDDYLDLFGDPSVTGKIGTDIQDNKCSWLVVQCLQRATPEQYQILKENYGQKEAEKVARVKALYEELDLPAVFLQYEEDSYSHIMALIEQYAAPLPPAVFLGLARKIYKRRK
Outline: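 ITC at 30 °C. One 1 μL ligand injection was followed by 18 injections of 2 μL. Heats of dilution from control titrations were subtracted.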

[3] = Dissociation constant, pKa of P(O)O-OH group of compound; type: physicochemical
[4] = molecular target: T1, Farnesyl pyrophosphate synthase; test: Allosteric inhibition of human recombinant FPPS using GPP and [3H]IPP as substrate incubated with enzyme for 10 mins prior to substrate addition by liquid scintillation counting analysis
[5] = molecular target: T2, Farnesyl pyrophosphate synthase (Homo sapiens) (UniProt P14324); test: Allosteric inhibition of human recombinant FPPS using GPP and [3H]IPP as substrate at 20 uM incubated with enzyme for 10 mins prior to substrate addition by liquid scintillation counting analysis
T2 sequence (whole entry): T1 sequence (P14324 whole entry)

SMILES | IC50 [4] | Activity [1] | also measured
O=P(O)(O)C(Nc1ncnc2sc(-c3ccc(OC4CC4)cc3)cc12)P(=O)(O)O | – | -1% | –
Cc1ccc(-c2cc3c(NCP(=O)(O)O)ncnc3s2)cc1 | – | – | Kd [2]: 9.2 µM; pKa [3]: 6.8
O.O=P(O)(O)C(O)(Cn1ccnc1)P(=O)(O)O [ZOLEDRONIC ACID] | – | 60% | –
Cc1ccc(-c2cc3c(NC(P(=O)(O)O)P(=O)(O)O)ncnc3s2)cc1 | – | – | Kd [2]: 56 µM
O=P(O)(O)C(O)(Cc1cccnc1)P(=O)(O)O [RISEDRONIC ACID] | – | 60% | –
O=C(O)Cn1c(C(=O)O)cc2ccc3ccccc3c21 | – | 3% | –
O=P(O)(O)C(Cc1cccnc1)P(=O)(O)O | 0.033 µM | – | –
Cc1ccc(-c2cc3c(CCP(=O)(O)O)ncnc3s2)cc1 | 26 µM | – | pKa [3]: 7.7
O=P(O)(O)CCc1cccnc1 | > 800 µM | – | –
O=P(O)(O)C(Nc1cncc(-c2ccc(OC3CC3)cc2)c1)P(=O)(O)O | – | 0% | –

Further lines, with some results ahead:

IC50 [4] | SMILES | Activity [1] | also measured
> 20 µM | Cc1ccc(-c2cc3c(NCC(=O)O)ncnc3s2)cc1 | – | inhibition [5]: 27%
3.3 µM | Cc1ccc(-c2cc3c(NCP(=O)(O)O)ncnc3s2)cc1Cl | – | –
1.2 µM | Cc1ccc(-c2cc3c(NC(c4ccccc4)P(=O)(O)O)ncnc3s2)cc1Cl (centres undefined) | -7% | –
> 20 µM | Cc1ccc(-c2cc3c(NCCP(=O)(O)O)ncnc3s2)cc1 | – | inhibition [5]: 40%

From ChEMBL document CHEMBL3297739 (J Med Chem, 2014)
